Rows were chosen to be rich in hits. Some 2.1% of all compounds tested hit in one or more screens of this group.
SUMO1 PPI mod: modulators of human SUMO1-mediated protein-protein interactions; P63165; SUMO1 binding to a labelled peptide, TR-FRET, 1 h; inhibition, % at 20 µM; hit rate 0.33% among 360,000; in the data active means inhibition above about 37%
GRK2 inh: human GRK2 inhibition via aptamer displacement; P25098; bead flow cytometry, FAM-aptamer displacement from GRK2; inhibition of aptamer binding, % at 10 µM; hit rate 0.59% among 330,000; AID 488847;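 active means inhibition of aptamer binding above 40%, roughly 3 SD of noise, on plates passing a quality check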;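 further: median bead fluorescence of bound FAM aptamer so fluorescent compounds give negative values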
DNMT1 block: DNMT1 (human) enzyme inhibition; P26358; inhibition (reported as % activation of signal), % at 10 µM; DNMT1 molecular beacon, Hinp1I cleavage, fluorescence; hit rate 0.83% among 360,000; in the data active means inhibition above about 50%
STEP inh: inhibitors of human striatal-enriched phosphatase STEP; P54829; recombinant STEP, OMFP fluorogenic substrate, fluorescence; inhibition, % at 20 µM; hit rate 0.25% among 360,000; AID 588621;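 active means inhibition at 20 µM, scaled per plate between control wells, above about 37%, limit read from the data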
Target sequence (P54829 whole entry, looked up): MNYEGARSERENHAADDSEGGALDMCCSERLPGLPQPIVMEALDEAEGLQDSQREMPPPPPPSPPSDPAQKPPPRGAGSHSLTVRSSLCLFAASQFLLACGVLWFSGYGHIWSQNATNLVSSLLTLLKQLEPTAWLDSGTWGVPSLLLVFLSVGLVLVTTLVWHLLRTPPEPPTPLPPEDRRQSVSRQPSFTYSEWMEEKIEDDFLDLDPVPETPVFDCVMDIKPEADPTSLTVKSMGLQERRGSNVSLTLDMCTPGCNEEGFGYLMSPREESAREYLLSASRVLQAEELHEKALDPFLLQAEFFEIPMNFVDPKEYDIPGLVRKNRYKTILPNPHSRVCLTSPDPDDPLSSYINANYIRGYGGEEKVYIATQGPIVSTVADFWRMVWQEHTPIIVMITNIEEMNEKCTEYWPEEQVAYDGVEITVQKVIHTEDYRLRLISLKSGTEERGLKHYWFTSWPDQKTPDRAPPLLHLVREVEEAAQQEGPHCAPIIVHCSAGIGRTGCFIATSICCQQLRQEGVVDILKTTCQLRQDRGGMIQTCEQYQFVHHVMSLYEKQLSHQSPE
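material = STEP tyrosine phosphatase | reagent = fluorogenic phosphatase substrate OMFP at 25 µM final | doses = single compound dose of 20 µM, 1% DMSO final | schedule = 20 min reaction, room temperature, in the dark | measured by = fluorescence, 480/540 nm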
LMPTP block: LMPTP (human) inhibition; recombinant LMPTP-A, OMFP fluorogenic substrate, fluorescence intensity; inhibition, % at 20 µM; AID 651560; hit rate 0.22% among 360,000;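 active means compounds that cut the enzyme signal by at least half of the control window in the single-dose screen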
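Test system: LMPTP-A, protein tyrosine phosphatase of low molecular weight; Input: 0.625 nM enzyme; Incubation: 50 min dark incubation at room temperature; Signal: endpoint fluorescence intensity from OMFP dephosphorylation; Read-out basis: % inhibition versus control wells.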
Scp1 inh: blocks human Scp-1 phosphatase activity | Q9GZU7 | Recombinant Scp1, phosphopeptide, malachite green phosphate absorbance | inhibition, % at 20 µM | hit rate 0.88% among 340,000 | AID 493091;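 active means inhibition above about 50% at 20 µM, limit read from the data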
Target sequence (Q9GZU7 76-261 limits assumed): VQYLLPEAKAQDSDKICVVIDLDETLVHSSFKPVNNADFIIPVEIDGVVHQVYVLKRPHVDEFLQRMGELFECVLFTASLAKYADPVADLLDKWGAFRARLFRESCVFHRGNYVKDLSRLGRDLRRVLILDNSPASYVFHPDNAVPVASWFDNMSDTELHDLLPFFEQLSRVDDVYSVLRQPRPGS
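System: truncated SCP-1 phosphatase (76-261aa); medium: Tris acetate buffer pH 5.5 with MgCl2 and Tween-20; incubation: 45 min room-temperature reaction, 5 min colour, 30 min stabiliser; compound: single 20 µM dose, 1% DMSO; reagent: Phosphorylated 17-residue peptide substrate; read-out: % inhibition at 20 µM; technique: colorimetric free-phosphate detection, absorbance 630 nm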
GRK2 inh confirm: confirmation of human GRK2 inhibitors displacing RNA aptamer. AID 504451. shares compounds with GRK2 inh. bead-bound GRK2, FAM-aptamer displacement, flow cytometry. aptamer displacement, % at 10 µM. hit rate 4% among 2,000;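 active means aptamer displacement above 40%, near three times the noise of non-fluorescent compounds, on plates passing quality checks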;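 further: negative values mostly reflect intrinsic compound fluorescence rather than true enhancement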
Aptamer quench: counter-screen for GRK2 aptamer inhibitors: fluorescent aptamer quenchers; 110 tested, under 10 active; fluorescence change (kMESF span), kMESF (concentration not given with the values); shares compounds with GRK2 inh; AID 504521; Fluorescent RNA aptamer beads, quenching, flow cytometry; active compounds read high;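 active means compounds whose bead fluorescence drops by more than 37 kMESF across the dose range, marking them as dye quenchers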
Aptamer quench SP: aptamer fluorescence quenching in GRK2 counter-screen; shares compounds with GRK2 inh; Carboxyfluorescein RNA aptamer on beads, flow cytometry quenching; active compounds read low; fluorescence response (% of DMSO), % at 10 µM; 2,000 tested, under 10 active; AID 504580;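 active means compounds that quench the bead-bound fluorescent RNA probe, cutting fluorescence to under half of the solvent control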;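 further: counterscreen run without GRK2 so only probe quenching by compound is measured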
GRK2 confirm 2: human GRK2 inhibition confirmation, cherry pick 2; 360 tested, under 10 active; bead-bound GRK2, FAM-aptamer displacement, flow cytometry; inhibition of aptamer binding, % at 10 µM; shares compounds with GRK2 inh; AID 504782;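 active means inhibition of aptamer binding above 40%, about triple the noise seen with nonglowing compounds, on plates passing quality control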;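 further: negative values mostly come from compounds that fluoresce themselves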
Aptamer quench 2: quenches fluorescent RNA aptamer, GRK2 hit artifact; shares compounds with GRK2 inh; Streptavidin beads, FAM-RNA aptamer fluorescence quenching, flow cytometry; change in fluorescence (kMESF span), kMESF (no concentration beside the values); 25 tested, under 10 active;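 active means compounds quenching the bead-bound labeled aptamer, with fluorescence dropping by more than 37 kMESF over the dose range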
FAM quench SP: aptamer fluorescence quenching in GRK2 counter-screen; fluorescence response vs DMSO, % at 10 µM; carboxyfluorescein RNA aptamer beads, flow cytometry quenching; active compounds read low; 360 tested, under 10 active; shares compounds with GRK2 inh; AID 588494;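 active means response vs DMSO under 50%, meaning signal dropped by over half, treated as fluorescence quencher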;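 further: labelled aptamer on streptavidin beads without GRK2 as a quench counter-screen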
Scp1 confirm: confirmation of human Scp-1 phosphatase inhibitors | shares compounds with Scp1 inh | recombinant SCP-1 catalytic domain, phosphate release, malachite green absorbance | inhibition, % at 20 µM | hit rate 61% among 2,500 | AID 540281
MG interference: counter-screen for Scp-1 inhibitors: colorimetric interference; shares compounds with Scp1 inh; Colorimetric interference counterscreen, malachite green absorbance 630 nm; apparent inhibition (interference), % at 20 µM; 2,500 tested, under 10 active; AID 540313;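 further: compounds added after enzyme reaction finished so only phosphate colour detection is probed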
Scp1 DSF: binds human Scp-1, shifting its melting temperature; shares compounds with Scp1 inh; Recombinant SCP1, Sypro Orange thermal shift Tm; thermal shift relative to vanadate control, % at 40 µM; hit rate 25% among 1,500;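 active means substances whose mean melting-temperature shift, as a percentage of the reference inhibitor's shift, reaches about 5.3%, limit read from the data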
Beacon interf DR: beacon fluorescence artifact, dose response counter-screen; shares compounds with DNMT1 block; molecular beacon fluorescence, spectral interference counter-screen; IC50, µM; 200 tested, under 10 active; AID 602382; call rule not given here
DNMT1 inh conf: confirmation of human DNMT1 inhibitors; shares compounds with DNMT1 block; DNMT1 molecular beacon HinP1I cleavage, fluorescence; inhibition, % at 10 µM; hit rate 8% among 2,300; AID 602385;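 active means average inhibition of at least 30% in the single-concentration confirmation test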
Beacon interf: shows spectral interference in the DNMT1 beacon assay; shares compounds with DNMT1 block; AID 602387; DNMT1 molecular beacon spectral interference counterscreen, fluorescence 485/520; activation (fluorescence interference), % at 10 µM; hit rate 1% among 2,300;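 active means activation of at least 30% at 10 µM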;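 further: DNMT1 catalytic domain with a HinP1I cleavage step and a FAM/dabcyl DNA beacon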
Numbers stand for hits; - = inactive; . = no result shown.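 How the source made its calls, unless noted: active means inhibition of at least 30% at 20 µM; inactive means the rest.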

SMILES	SUMO1 PPI mod	GRK2 inh	DNMT1 block	STEP inh	LMPTP block	Scp1 inh	GRK2 inh confirm	Aptamer quench SP	Scp1 confirm	MG interference	Scp1 DSF	Beacon interf DR	DNMT1 inh conf	Beacon interf	others
CN(C)c1ccc(N2C(=NC(=O)CCC3CCCC3)SC3CS(=O)(=O)CC32)cc1 (stereo not given)	-	-	-	-	-	-	.	.	.	.	.	.	.	.
COc1ccc(N(CC(=O)NCCSCc2ccco2)S(=O)(=O)c2ccc(C)cc2)cc1	-	-	-	-	-	-	.	.	.	.	.	.	.	.
CC(C)N(CCc1ccncc1)C(=S)Nc1cccc(Cl)c1	-	-	-	-	-	-	.	.	.	.	.	.	.	.
O=C(Nc1ccc(NC(=O)c2ccc(Cl)cc2Cl)cc1)c1ccc2c(c1)OCO2	-	-	-	-	-	-	.	.	.	.	.	.	.	.
C=C(C)C(=O)Nc1cccc(C2=NOC3(C2)C[C@@H](C(N)=O)N(C(=O)/C=C/C=C/C)C3)c1 (stereo not given in full)	105	92	105	-	-	75	83	-	.	.	.	-	90	-	Aptamer quench=-
CCN(C(=O)C(C)N1C(=O)/C(=C/c2ccco2)SC1=S)C1CCS(=O)(=O)C1 (stereo not given)	-	42	63	-	-	-	-	-	.	.	.	.	-	-
O=c1nc(Nc2ccc(Br)cc2)sc2ccc([N+](=O)[O-])cc12	-	42	54	-	-	-	-	-	.	.	.	.	-	-
COc1ccc(OC)c(C(O)c2ncc(-c3ccc(C(F)(F)F)cc3)[nH]2)c1 (stereo not given)	-	.	-	-	-	.	.	.	.	.	.	.	.	.
CCCn1c(=O)c2sccc2n2c(CCCC(=O)NCc3ccco3)nnc12	-	70	77	-	-	69	-	-	54	-	-	.	-	-
S=C(Nc1ccccc1)N1CCN(c2ccc(N3CCOCC3)nn2)CC1	-	-	-	-	-	-	-	-	.	.	.	.	.	.
COc1ccc(-c2c(C(C)=O)c(C)nc3sc4c(=O)[nH]nnc4c23)cc1	-	-	-	-	-	-	.	.	.	.	.	.	.	.
CC(C)c1ccc(NS(=O)(=O)c2ccc3c(c2)oc(=O)n3C)cc1	-	-	-	-	-	-	.	.	-	-	.	.	.	.
O=C1CC(=O)NC(SCC(=O)Nc2ccccc2[N+](=O)[O-])=N1	-	43	64	-	-	77	.	-	67	-	13	-	33	-
O=C(O)c1ccc(-n2cccc2/C=C2/NC(=O)N(c3ccccc3)C2=O)cc1	89	73	93	73	-	89	-	-	.	.	.	-	83	-
COc1ccc(S(=O)(=O)N2CCN(C(=O)c3cc4c(s3)CCC4)CC2)cc1	-	82	100	-	57	84	-	-	68	-	-	-	40	-
COc1ccc2oc(C(=O)N3CCN(C(=O)c4ccco4)CC3)c(C)c2c1	-	-	-	-	-	-	.	.	.	.	.	.	.	.
O=C(O)c1cccc(-n2cccc2/C=N/O)c1	-	54	105	-	-	77	-	-	65	-	-	.	-	-	GRK2 confirm 2=-;FAM quench SP=-
O=C(c1ccc(=O)oc1)N1CCOCC1	-	87	103	-	-	77	-	-	.	.	.	-	64	-
CCCN(C(=O)c1cccc(-n2cccc2)c1)c1c(N)n(Cc2ccccc2)c(=O)[nH]c1=O	-	-	81	-	-	74	-	-	66	-	-	.	-	-	Aptamer quench=37
C=C(C)C(=O)Nc1cccc(C2=NOC3(C2)C[C@@H](C(N)=O)N(C(=O)CC(c2ccccc2)c2ccccc2)C3)c1 (stereo not given in full)	77	88	101	-	-	62	80	-	57	-	-	.	-	-	Aptamer quench=-
O=C(O)c1ccc(-n2cccc2/C=C2/SC(=O)N(CC(=O)N3CCCC3)C2=O)cc1	81	82	91	93	-	76	63	-	.	.	.	-	81	-	Aptamer quench=-
Cc1ccc(S(=O)(=O)CCC(=O)NC2CCCC2)cc1	-	-	-	-	-	-	.	.	.	.	.	.	.	.	GRK2 confirm 2=-;FAM quench SP=-
CC(C)(CS(=O)(=O)[O-])NC(=O)CC[N+](C)(C)CCO	-	99	116	52	-	60	96	-	43	-	-	-	86	-	Aptamer quench=-
O=C(c1ccc(=O)oc1)N1CCCc2ccccc21	-	42	105	-	-	-	-	-	.	.	.	.	-	-
CC1Sc2ccc(S(=O)(=O)CCC(=O)Nc3cc(F)ccc3F)cc2NC1=O (stereo not given)	-	-	-	-	-	-	.	.	.	.	.	.	.	.	GRK2 confirm 2=-;FAM quench SP=-
O=C(/C=C/c1ccco1)Nc1ccccc1C(=O)O	-	71	80	-	-	54	-	-	.	.	.	.	-	-
COc1ccc(-c2csc3nc(-c4ccc(C)cc4)oc(=O)c23)cc1OC	-	79	85	-	-	-	.	.	.	.	.	.	-	-	GRK2 confirm 2=65;Aptamer quench 2=-;FAM quench SP=-
